Data on three compounds can be found in ChEMBL document CHEMBL3108762, “Novel pyridazinone inhibitors for vascular adhesion protein-1 (VAP-1): old target-new inhibition mode” (J Med Chem, 2013).

The source made the active and inactive calls. The calls are words filed in the database; no cut-off is given here.

The species named for one data set is Cavia porcellus. Put plainly: Inhibition of guinea pig VAP-1.
Another data set deals with Cricetinae. As to the kind of experiment: Inhibition of hamster VAP-1.
Data set [1] addresses T1, Amine oxidase [copper-containing] 3 (Homo sapiens, UniProt Q16853).
T1 sequence (Q16853 whole entry): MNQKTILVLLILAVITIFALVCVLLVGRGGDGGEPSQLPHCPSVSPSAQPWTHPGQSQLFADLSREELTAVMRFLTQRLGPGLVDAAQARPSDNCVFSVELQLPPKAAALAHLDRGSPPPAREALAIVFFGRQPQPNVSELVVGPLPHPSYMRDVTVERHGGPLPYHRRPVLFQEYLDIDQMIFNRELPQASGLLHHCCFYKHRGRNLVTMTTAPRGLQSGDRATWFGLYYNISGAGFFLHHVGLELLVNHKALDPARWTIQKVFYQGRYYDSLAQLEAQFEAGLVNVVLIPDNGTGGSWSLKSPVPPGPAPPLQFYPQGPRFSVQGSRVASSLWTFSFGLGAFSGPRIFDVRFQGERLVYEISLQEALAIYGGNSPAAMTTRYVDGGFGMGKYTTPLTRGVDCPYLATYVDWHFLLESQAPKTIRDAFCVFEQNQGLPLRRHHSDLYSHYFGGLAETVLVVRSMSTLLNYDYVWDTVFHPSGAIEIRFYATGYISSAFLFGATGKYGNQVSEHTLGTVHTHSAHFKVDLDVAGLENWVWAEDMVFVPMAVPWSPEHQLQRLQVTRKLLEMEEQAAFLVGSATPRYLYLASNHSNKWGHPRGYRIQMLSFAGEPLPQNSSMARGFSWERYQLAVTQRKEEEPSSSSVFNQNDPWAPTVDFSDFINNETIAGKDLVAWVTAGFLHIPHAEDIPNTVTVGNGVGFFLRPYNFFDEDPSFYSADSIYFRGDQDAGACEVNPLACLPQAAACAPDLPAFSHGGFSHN
As to the kind of experiment: Binding affinity to human recombinant VAP-1 by surface plasmon resonance analysis. The gist of the method:
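Surface plasmon resonance binding kinetics: recombinant purified VAP-1 amine-coupled to a CM5 chip after preconcentration in 10 mM Na acetate pH 4.4 with 10 μM CuCl2.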
In general terms: Surface plasmon resonance follows binding to a sensor surface in real time, without labels.

The target of data set [2] is T2, Amine oxidase [copper-containing] 3 (Rattus norvegicus) (UniProt O08590).
T2 sequence (whole entry): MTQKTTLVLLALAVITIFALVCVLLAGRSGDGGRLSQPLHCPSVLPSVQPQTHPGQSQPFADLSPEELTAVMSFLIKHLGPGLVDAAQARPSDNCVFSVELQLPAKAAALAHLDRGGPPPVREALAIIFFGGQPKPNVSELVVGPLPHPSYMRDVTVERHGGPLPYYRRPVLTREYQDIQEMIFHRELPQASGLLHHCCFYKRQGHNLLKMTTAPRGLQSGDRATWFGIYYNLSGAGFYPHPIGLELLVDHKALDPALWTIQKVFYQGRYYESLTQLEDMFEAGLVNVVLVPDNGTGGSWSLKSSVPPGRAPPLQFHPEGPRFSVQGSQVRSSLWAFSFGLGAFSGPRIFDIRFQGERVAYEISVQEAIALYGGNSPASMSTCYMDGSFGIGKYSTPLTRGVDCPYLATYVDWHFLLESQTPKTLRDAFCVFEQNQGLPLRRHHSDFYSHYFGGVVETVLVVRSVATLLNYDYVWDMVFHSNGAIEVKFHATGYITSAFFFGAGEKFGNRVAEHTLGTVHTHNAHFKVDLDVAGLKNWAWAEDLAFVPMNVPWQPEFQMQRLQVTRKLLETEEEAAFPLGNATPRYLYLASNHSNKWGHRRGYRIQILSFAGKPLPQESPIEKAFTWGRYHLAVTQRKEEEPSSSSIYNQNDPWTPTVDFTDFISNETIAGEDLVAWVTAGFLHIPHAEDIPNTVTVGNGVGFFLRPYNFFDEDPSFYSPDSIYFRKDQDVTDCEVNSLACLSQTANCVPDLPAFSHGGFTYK
Put plainly: Inhibition of rat VAP-1.

Data set [3] concerns the target T3, Diamine oxidase [copper-containing] (Sus scrofa) (UniProt Q9TRC7).
T3 sequence (whole entry): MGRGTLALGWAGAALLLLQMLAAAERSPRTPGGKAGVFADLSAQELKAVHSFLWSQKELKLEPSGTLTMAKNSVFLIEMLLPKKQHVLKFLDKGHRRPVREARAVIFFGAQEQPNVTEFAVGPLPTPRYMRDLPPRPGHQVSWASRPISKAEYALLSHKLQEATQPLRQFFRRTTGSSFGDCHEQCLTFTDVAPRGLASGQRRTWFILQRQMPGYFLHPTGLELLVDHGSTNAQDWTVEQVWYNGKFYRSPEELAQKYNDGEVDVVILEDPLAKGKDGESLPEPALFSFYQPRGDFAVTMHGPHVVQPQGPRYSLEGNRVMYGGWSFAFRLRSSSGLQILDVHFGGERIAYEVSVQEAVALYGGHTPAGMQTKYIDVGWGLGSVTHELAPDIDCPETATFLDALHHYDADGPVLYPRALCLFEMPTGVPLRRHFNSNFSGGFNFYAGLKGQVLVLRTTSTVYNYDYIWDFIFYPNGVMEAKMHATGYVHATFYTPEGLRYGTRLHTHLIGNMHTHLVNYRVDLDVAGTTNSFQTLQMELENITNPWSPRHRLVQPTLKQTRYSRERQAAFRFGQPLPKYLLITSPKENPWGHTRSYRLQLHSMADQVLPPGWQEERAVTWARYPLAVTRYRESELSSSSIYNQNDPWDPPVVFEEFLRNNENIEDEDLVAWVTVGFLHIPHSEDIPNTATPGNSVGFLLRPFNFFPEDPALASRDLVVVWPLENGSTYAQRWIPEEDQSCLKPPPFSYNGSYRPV
As to the kind of experiment: Inhibition of pig kidney DAO at 100 uM.

For a further data set, the species on record is Rattus norvegicus. As to the kind of experiment: Inhibition of rat liver MAO using vanillic acid/tyramine as substrate at 100 uM incubated for 30 mins prior to tyramine addition measured after 1 hr by spectrophotometry. The procedure, abridged: (§1)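 Peroxidase-coupled colorimetric assay as for VAP-1, with 1 mM vanillic acid in place of 2,4-dichlorophenol and 0.5 mM tyramine (final) as substrate. Conditions: 0.2 M potassium phosphate pH 7.6, 500 μM 4-aminoantipyrine, 4 U/ml HRP, 30 min preincubation at 37 °C, then 1 h at 37 °C; A490 read. Enzymes: purified human MAO-A or MAO-B from baculovirus-infected BTI insect cells, or total MAO-A/B extracted from rat liver mitochondria. Single-concentration percent inhibition.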

Data set [4] is described as follows: Inhibition of cynomolgus monkey recombinant VAP-1 transfected in CHO cells using 2,4-dichlorophenol/benzylamine as substrate incubated for 30 mins prior to benzylamine addition measured after 1 hr by spectrophotometry. In kind it is cell-based, Macaca fascicularis. The procedure, abridged: (§2)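 Coupled colorimetric H2O2 assay with lysate of CHO cells stably expressing full-length VAP-1 of the listed species, dosed to give 0.6 A490/h. Conditions: 0.2 M potassium phosphate pH 7.6, 1 mM 2,4-dichlorophenol, 500 μM 4-aminoantipyrine, 4 U/ml HRP, inhibitor 1 nM–50 μM. Preincubated 30 min at 37 °C, then 1 mM benzylamine (final) for 1 h at 37 °C; A490 read, background-corrected, percent inhibition versus control, IC50 fitted; mean of two to six experiments ± SE.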

Data set [5] addresses T4, Amine oxidase [copper-containing] 3 (Mus musculus) (UniProt O70423).
T4 sequence (whole entry): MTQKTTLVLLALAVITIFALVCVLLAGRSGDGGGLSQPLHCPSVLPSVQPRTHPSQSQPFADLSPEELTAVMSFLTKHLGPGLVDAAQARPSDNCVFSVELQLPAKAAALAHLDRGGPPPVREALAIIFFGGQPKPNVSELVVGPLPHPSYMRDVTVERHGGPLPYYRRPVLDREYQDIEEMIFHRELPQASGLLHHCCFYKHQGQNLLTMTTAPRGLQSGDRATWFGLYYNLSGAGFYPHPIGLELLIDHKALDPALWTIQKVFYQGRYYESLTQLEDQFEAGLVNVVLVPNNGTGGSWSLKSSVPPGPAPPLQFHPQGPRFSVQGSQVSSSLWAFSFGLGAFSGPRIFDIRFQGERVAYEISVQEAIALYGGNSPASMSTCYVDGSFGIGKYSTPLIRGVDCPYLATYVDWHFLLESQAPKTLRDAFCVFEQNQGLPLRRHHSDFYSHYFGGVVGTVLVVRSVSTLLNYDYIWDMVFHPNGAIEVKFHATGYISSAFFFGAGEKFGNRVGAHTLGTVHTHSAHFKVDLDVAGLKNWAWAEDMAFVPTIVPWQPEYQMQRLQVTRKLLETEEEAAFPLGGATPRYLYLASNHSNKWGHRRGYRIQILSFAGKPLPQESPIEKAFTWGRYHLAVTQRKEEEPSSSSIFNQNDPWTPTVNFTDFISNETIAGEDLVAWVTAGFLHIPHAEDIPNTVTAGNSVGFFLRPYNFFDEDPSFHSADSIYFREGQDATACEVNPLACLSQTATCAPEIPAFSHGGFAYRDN
As to the kind of experiment: Inhibition of mouse recombinant VAP-1 transfected in CHO cells using 2,4-dichlorophenol/benzylamine as substrate at 1 nM to 50 uM incubated for 30 mins prior to benzylamine addition measured after 1 hr by spectrophotometry. In kind it is cell-based. The procedure, abridged: as §2

Data set [6] addresses T1, Amine oxidase [copper-containing] 3. As to the kind of experiment: Inhibition of human recombinant VAP-1 transfected in CHO cells using 2,4-dichlorophenol/benzylamine as substrate incubated for 30 mins prior to benzylamine addition measured after 1 hr by spectrophotometry. It counts as cell-based. The gist of the method:
as §2

Data set [7] has as its target T3, Diamine oxidase [copper-containing] (Sus scrofa). As to the kind of experiment: Inhibition of pig kidney DAO at 50 uM.
The target in a further data set is T5, MAO-B (Homo sapiens, UniProt P27338).
T5 sequence (P27338 whole entry): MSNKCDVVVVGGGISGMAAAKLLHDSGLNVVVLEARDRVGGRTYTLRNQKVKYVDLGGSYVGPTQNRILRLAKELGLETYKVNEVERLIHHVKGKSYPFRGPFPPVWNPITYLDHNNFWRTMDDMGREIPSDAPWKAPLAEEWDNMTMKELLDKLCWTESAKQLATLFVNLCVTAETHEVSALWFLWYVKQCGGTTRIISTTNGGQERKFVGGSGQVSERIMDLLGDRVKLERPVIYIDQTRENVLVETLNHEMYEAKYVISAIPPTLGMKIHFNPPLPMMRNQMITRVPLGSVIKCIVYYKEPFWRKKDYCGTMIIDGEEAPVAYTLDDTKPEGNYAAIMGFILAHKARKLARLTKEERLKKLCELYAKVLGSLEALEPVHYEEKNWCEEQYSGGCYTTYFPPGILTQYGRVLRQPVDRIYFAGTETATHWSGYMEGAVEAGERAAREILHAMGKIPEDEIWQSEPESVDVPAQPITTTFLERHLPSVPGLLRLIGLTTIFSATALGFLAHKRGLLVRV
As to the kind of experiment: Inhibition of human recombinant MAO-B expressed in baculovirus infected BTI insect cells using vanillic acid/tyramine as substrate at 20 uM incubated for 30 mins prior to tyramine addition measured after 1 hr by spectrophotometry. The note with it: probe tyramine (with vanillic acid). The procedure, abridged: as §1

A further data set deals with T6, MAO-A (Homo sapiens, UniProt P21397).
T6 sequence (P21397 whole entry): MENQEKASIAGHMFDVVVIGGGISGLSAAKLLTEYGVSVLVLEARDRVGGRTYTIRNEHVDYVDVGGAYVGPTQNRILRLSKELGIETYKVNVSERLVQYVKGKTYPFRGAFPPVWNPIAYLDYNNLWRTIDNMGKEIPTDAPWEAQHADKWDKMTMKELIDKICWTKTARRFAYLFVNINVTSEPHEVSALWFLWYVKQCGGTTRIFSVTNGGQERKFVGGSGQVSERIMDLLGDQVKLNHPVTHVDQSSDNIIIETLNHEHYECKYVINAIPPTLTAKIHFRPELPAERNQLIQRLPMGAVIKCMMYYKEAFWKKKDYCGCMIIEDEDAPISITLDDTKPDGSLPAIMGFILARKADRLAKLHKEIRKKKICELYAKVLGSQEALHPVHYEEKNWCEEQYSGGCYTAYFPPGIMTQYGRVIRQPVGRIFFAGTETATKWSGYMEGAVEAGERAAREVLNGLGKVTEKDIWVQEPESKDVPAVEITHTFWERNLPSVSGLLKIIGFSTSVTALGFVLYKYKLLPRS
Put plainly: Inhibition of human recombinant MAO-A expressed in baculovirus infected BTI insect cells using vanillic acid/tyramine as substrate at 20 uM incubated for 30 mins prior to tyramine addition measured after 1 hr by spectrophotometry. The note with it: probe tyramine (with vanillic acid). The gist of the method: as §1

As a reminder, the inhibition is the drop in the measured response relative to a control, in per cent. Usually Kd stands for the free concentration of one partner at which half of the binding sites on the other are occupied at equilibrium, for simple one-to-one binding. One may read the IC50 as the point on the concentration scale where inhibition reaches its midpoint. As to `CC(C)Nc1cc(=O)n(-c2ccccc2)nc1-c1nc[nH]n1`, the inhibition result (in the data set listed under Cavia porcellus; in the data set on Cricetinae; in [2]) was “inactive” throughout. For the same compound, the Kd in [1] turned out to be 200 nM. Moreover, the inhibition in data set [3] was found to be 30%; in the data set filed under Rattus norvegicus it was 8%; in data set [5], 10%. Besides, the IC50 in data set [4] is 250 nM; in data set [6], 290 nM.
With `CN1CCN(c2ccc(Nc3cc(=O)n(-c4ccc(Cl)cc4)nc3-c3nc[nH]n3)cc2)CC1`, the inhibition entry (in the data set listed under Cavia porcellus; in the data set on Cricetinae; in data set [2]) was “inactive” each time. Further, the inhibition came out at 36% in [7], 18% in the data set listed under Rattus norvegicus and 23% in data set [5]. The inhibition at 1 h, 20 µM came to 1% at MAO-B and 3% on MAO-A. Also, the IC50 in data set [4] came to 26 nM; in data set [6], 20 nM.
Take `O=c1cc(NC2CCCCC2)c(-c2nc[nH]n2)nn1-c1ccccc1`: the inhibition result (in the data set filed under Cavia porcellus; in the data set on Cricetinae; in [2]) was “inactive” each time. Further, the Kd in data set [1] turned out to be 170 nM. The values for the inhibition (in data set [3]; in the data set filed under Rattus norvegicus; in data set [5]) were 40%, 3% and 24%, respectively. In addition, the values for the inhibition at 1 h, 20 µM at MAO-B and on MAO-A were 13% and 4%, respectively. Further, the 50% inhibitory concentration (IC50) was determined as 130 nM in data set [4] and 71 nM in data set [6].
